Measured values taken from ChEMBL document CHEMBL1649230, “Aryl rhodanines specifically inhibit staphylococcal and enterococcal biofilm formation” (Antimicrob Agents Chemother, 2009).
Active and inactive are the calls of the source. No cut-off for these calls is given here.

What was measured:
Staphylococcus aureus [1] = experiment: Antimicrobial activity against Staphylococcus aureus ATCC 35556 assessed as effect on protein synthesis at 30 ug/ml; assay type: functional, organism-based
Enterococcus faecalis [2] = experiment: Antimicrobial activity against Enterococcus faecalis isolate F177 on medical grade silicone disk assessed as inhibition of bacterial biofilm after 18 hrs by broth microdilution method
Staphylococcus aureus [3] = experiment: Antimicrobial activity against Staphylococcus aureus ATCC 35556 assessed as inhibition of bacterial biofilm after 18 hrs by broth microdilution method; assay type: functional
In short: (§1)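 Static biofilm in tissue culture-treated polystyrene 96-well plates in 0.5× TSB with 1% glucose. Overnight culture diluted 1:100 gives about 5 × 10^6 cells/well. Compound 2-fold series, final 0.2–100 μM, 2% DMSO. Incubated 18 h at 37°C. Washed, heat-fixed 60°C for 60 min, stained with 0.06% crystal violet, read at OD600. MBIC is the lowest concentration giving ≥80% inhibition versus untreated. Geometric mean of ≥3 independent experiments.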

Staphylococcus aureus [4] = experiment: Antimicrobial activity against Staphylococcus aureus ATCC 35556 assessed as inhibition of primary adhesion of bacterial biofilm to PVC surface under static condition at MBIC after 30 mins by fluorescence emission using BaclLight Live Dead stain; assay type: functional, organism-based
In short: (§2)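 Mid-log S. aureus ATCC 35556 (OD600 0.5) grown in TSB at 37°C, washed, resuspended in PBS. Compound added (0× to 8× MBIC, 2% DMSO). Suspension placed on tissue culture-treated polystyrene or PVC 96-well plates (eight wells per level) or silicone disks in 24-well plates (three wells). Incubated 30 min at 37°C, then washed. BacLight Live/Dead fluorescence read (ex 485, em 530 nm). Result given as fraction adherent versus untreated.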

[5] = test system: Staphylococcus epidermidis; experiment: Antimicrobial activity against coagulase-negative Staphylococcus epidermidis isolate WTBF-40 assessed as inhibition of bacterial biofilm after 18 hrs by broth microdilution method; assay type: functional; in short: as §1
Staphylococcus aureus [6] = experiment: Antimicrobial activity against community acquired Staphylococcus aureus NCTC 8325 assessed as inhibition of bacterial biofilm after 18 hrs by broth microdilution method; assay type: functional; in short: as §1
Enterococcus faecalis [7] = experiment: Antimicrobial activity against Enterococcus faecalis ATCC 51575 on medical grade silicone disk assessed as inhibition of bacterial biofilm after 18 hrs by broth microdilution method; assay type: functional
Enterococcus faecium [8] = experiment: Antimicrobial activity against vancomycin-resistant Enterococcus faecium isolate EF1509 assessed as inhibition of bacterial biofilm after 18 hrs by broth microdilution method; assay type: functional
In short: (§3)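 Biofilm MBIC on tissue culture-treated polystyrene 96-well plates. Twofold dilutions, 0.2 to 100 μM final, with 2% DMSO final. Inoculum was an overnight culture diluted 1:100 (~5 × 10^6 cells/well) in 0.5× TSB plus 1% glucose, grown 18 h at 37°C. Wells washed, heat-fixed 60°C 60 min, stained with 0.06% crystal violet, OD600 read. MBIC is the lowest concentration giving ≥80% inhibition versus untreated; geometric mean of ≥3 experiments.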

Staphylococcus aureus [9] = experiment: Antimicrobial activity against Staphylococcus aureus ATCC 35556 assessed as inhibition of bacterial biofilm formation after 18 hrs by broth microdilution method in presence of 2 ug/ml fibrinogen; assay type: functional
In short: (§4)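 Polystyrene 96-well wells precoated with 100 μl fibronectin or fibrinogen (0–20 μg protein/ml) for 24 h at 4°C. Wells then washed with sterile water. The standard MBIC biofilm assay followed: 0.5× TSB with 1% glucose, 2% DMSO, 18 h at 37°C, crystal violet read at OD600.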

Staphylococcus aureus [10] = experiment: Antimicrobial activity against Staphylococcus aureus ATCC 35556 assessed as inhibition of bacterial biofilm formation after 18 hrs by broth microdilution method in presence of 1 ug/ml fibronectin; assay type: functional; in short: as §4
Staphylococcus aureus [11] = experiment: Antimicrobial activity against Staphylococcus aureus ATCC 35556 assessed as inhibition of primary adhesion of bacterial biofilm to silicone disk surface under static condition at 4 times MBIC after 30 mins by fluorescence emission using BaclLight Live Dead stain; assay type: functional, organism-based; in short: as §2
[12] = test system: Staphylococcus epidermidis; experiment: Antimicrobial activity against coagulase-negative Staphylococcus epidermidis isolate WTBF-48 assessed as inhibition of bacterial biofilm after 18 hrs by broth microdilution method; assay type: functional; in short: as §1
[13] = test system: Staphylococcus epidermidis; experiment: Antimicrobial activity against coagulase-negative Staphylococcus epidermidis isolate WTBF-46 assessed as inhibition of bacterial biofilm after 18 hrs by broth microdilution method; assay type: functional; in short: as §1
Staphylococcus aureus [14] = experiment: Antimicrobial activity against community acquired methicillin-resistant Staphylococcus aureus isolate 35392 assessed as inhibition of bacterial biofilm after 18 hrs by broth microdilution method; assay type: functional; in short: as §3
Staphylococcus aureus [15] = experiment: Antimicrobial activity against Staphylococcus aureus ATCC 35556 assessed as inhibition of bacterial biofilm formation after 18 hrs by broth microdilution method in presence of 2 ug/ml fibronectin; assay type: functional; in short: as §4
[16] = test system: Staphylococcus epidermidis; experiment: Antimicrobial activity against Staphylococcus epidermidis ATCC 35984 assessed as inhibition of bacterial biofilm after 18 hrs by broth microdilution method; assay type: functional; in short: as §1
[17] = test system: Staphylococcus epidermidis; experiment: Antimicrobial activity against coagulase-negative Staphylococcus epidermidis isolate WTBF-41 assessed as inhibition of bacterial biofilm after 18 hrs by broth microdilution method; assay type: functional; in short: as §3
Staphylococcus aureus [18] = experiment: Antimicrobial activity against Staphylococcus aureus ATCC 35556 assessed as inhibition of bacterial biofilm formation after 18 hrs by broth microdilution method in presence of 5 ug/ml fibronectin; assay type: functional; in short: as §4
Staphylococcus aureus [19] = experiment: Antimicrobial activity against Staphylococcus aureus ATCC 35556 assessed as inhibition of primary adhesion of bacterial biofilm to polystyrene surface under static condition at MBIC after 30 mins by fluorescence emission using BaclLight Live Dead stain; assay type: functional, organism-based; in short: as §2
Enterococcus faecium [20] = experiment: Antimicrobial activity against vancomycin-resistant Enterococcus faecium isolate EF208 assessed as inhibition of bacterial biofilm after 18 hrs by broth microdilution method; assay type: functional; in short: as §3
[21] = test system: Staphylococcus epidermidis; experiment: Antimicrobial activity against coagulase-negative Staphylococcus epidermidis isolate WTBF-45 assessed as inhibition of bacterial biofilm after 18 hrs by broth microdilution method; assay type: functional; in short: as §3
Staphylococcus aureus [22] = experiment: Antimicrobial activity against Staphylococcus aureus ATCC 35556 assessed as inhibition of bacterial biofilm formation after 18 hrs by broth microdilution method in presence of 20 ug/ml fibrinogen; assay type: functional; in short: as §4
Enterococcus faecalis [23] = experiment: Antimicrobial activity against vancomycin-resistant Enterococcus faecalis ATCC 51299 assessed as inhibition of bacterial biofilm after 18 hrs by broth microdilution method; assay type: functional; in short: as §3
Staphylococcus aureus [24] = experiment: Antimicrobial activity against Staphylococcus aureus NCTC 8325 on medical grade silicone disk assessed as inhibition of bacterial biofilm after 18 hrs by broth microdilution method
Staphylococcus aureus [25] = experiment: Antimicrobial activity against community acquired methicillin-resistant Staphylococcus aureus isolate 49404 assessed as inhibition of bacterial biofilm after 18 hrs by broth microdilution method; assay type: functional; in short: as §3
Staphylococcus aureus [26] = experiment: Antimicrobial activity against hospital acquired methicillin-resistant Staphylococcus aureus isolate 1094 assessed as inhibition of bacterial biofilm after 18 hrs by broth microdilution method; assay type: functional; in short: as §3
Staphylococcus aureus [27] = experiment: Antimicrobial activity against community acquired methicillin-resistant Staphylococcus aureus isolate 44081 assessed as inhibition of bacterial biofilm after 18 hrs by broth microdilution method; assay type: functional; in short: as §3
Staphylococcus aureus [28] = experiment: Antimicrobial activity against Staphylococcus aureus ATCC 35556 assessed as inhibition of bacterial biofilm formation after 18 hrs by broth microdilution method in presence of 1 ug/ml fibrinogen; assay type: functional; in short: as §4
Staphylococcus aureus [29] = experiment: Antimicrobial activity against community acquired methicillin-resistant Staphylococcus aureus isolate 23542 assessed as inhibition of bacterial biofilm after 18 hrs by broth microdilution method; assay type: functional; in short: as §3

SMILES	MBIC90 (Enterococcus faecalis [2])	MBIC (Staphylococcus aureus [3]) [µM]	MBIC [5] [µM]	MBIC (Staphylococcus aureus [6]) [µM]	MBIC (Enterococcus faecium [8])	MBIC (Staphylococcus aureus [9]) [µM]	MBIC (Staphylococcus aureus [10]) [µM]	MBIC [12] [µM]	MBIC [13] [µM]	MBIC (Staphylococcus aureus [15]) [µM]	MBIC [16] [µM]	MBIC [17] [µM]	MBIC (Staphylococcus aureus [18]) [µM]	MBIC (Enterococcus faecium [20]) [µM]	MBIC [21] [µM]	MBIC (Staphylococcus aureus [22]) [µM]	MBIC (Enterococcus faecalis [23]) [µM]	MBIC90 (Staphylococcus aureus [24]) [µM]	MBIC (Staphylococcus aureus [26]) [µM]	MBIC (Staphylococcus aureus [28]) [µM]	further results
CCOc1cc(/C=C2\SC(=S)N(c3cccnc3)C2=O)ccc1O	19.8 µM	10.5	35.4	12.5	21 µM	12.5	12.5	17.7	25	12.5	12.5	17.7	12.5	15.7	17.7	12.5	8.8	25	25	12.5	inhibition (Staphylococcus aureus [1]): inactive; inhibition (Staphylococcus aureus [4]): Active; MBIC90 (Enterococcus faecalis [7]): 19.8 µM; inhibition (Staphylococcus aureus [11]): Active; MBIC (Staphylococcus aureus [14]): 25 µM; inhibition (Staphylococcus aureus [19]): Active; MBIC (Staphylococcus aureus [25]): 31.5 µM; MBIC (Staphylococcus aureus [27]): 25 µM; MBIC (Staphylococcus aureus [29]): 25 µM
CCOc1cc(/C=C2\SC(=S)N(c3cccc(F)c3)C2=O)ccc1O	>=100 uM	4.4	59.5	25	>=100 uM	6.25	6.25	50	59.5	6.25	25	17.7	6.25	50	50	6.25	25	70.7	100	6.25	MBIC (Enterococcus faecalis [7]): 63 µM; MBIC (Staphylococcus aureus [29]): 19.8 µM
CCOc1cc(/C=C2\SC(=S)N(c3ccc(F)cc3)C2=O)ccc1O	>=100 uM	2.6	50	25	>=100 uM	3.125	3.125	25	50	3.125	17.7	14.9	3.125	31.5	25	6.25	12.5	79.4	100	3.125	inhibition (Staphylococcus aureus [1]): inactive; inhibition (Staphylococcus aureus [4]): Active; MBIC (Enterococcus faecalis [7]): 29.7 µM; inhibition (Staphylococcus aureus [11]): Active; inhibition (Staphylococcus aureus [19]): Active; MBIC (Staphylococcus aureus [25]): 63 µM; MBIC (Staphylococcus aureus [27]): 79.4 µM; MBIC (Staphylococcus aureus [29]): 31.5 µM
C=CCOc1cc(/C=C2\SC(=S)N(c3ccc(F)cc3)C2=O)ccc1O	100 µM	2.6	50	14.9	59.5 µM	3.125	3.125	12.5	70.7	3.125	17.7	17.7	3.125	35.4	25	3.125	–	100	100	3.125	MBIC90 (Enterococcus faecalis [7]): 100 µM; MBIC (Staphylococcus aureus [14]): 39.7 µM; MBIC (Staphylococcus aureus [25]): 15.7 µM; MBIC (Staphylococcus aureus [27]): 39.7 µM
